Experimental data as given in ChEMBL document CHEMBL2375229, “Synthesis and biological activities of some novel aminomethyl derivatives of 4-substituted-5-(2-thienyl)-2,4-dihydro-3H-1,2,4-triazole-3-thiones” (2013).
Values after ≈ are worked out from the molar mass of the structure shown.

Legend:
Format in all cases: functional
[1] = tested on: Radical scavenging activity; assay: Antioxidant activity of the compound assessed as DPPH free radical scavenging activity at 312.5 uM after 60 mins by spectrophotometric analysis relative to control
How it was run: (§1)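 DPPH• and sample stocks made in DMSO. DPPH• mixed with sample at several concentrations and brought to 4.0 mL in DMSO. Incubated 60 min at 25 °C in the dark, then absorbance read at 517 nm with solvent correction. Scavenging % = (A0−As)/A0×100 against a DPPH-only control. Ascorbic acid standard. Mean ± SD, n = 3.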

[2] = tested on: Trichophyton mentagrophytes; assay: Antifungal activity against Trichophyton mentagrophytes assessed as growth inhibition after 3 to 4 days by serial plate dilution method
How it was run: (§2)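 Agar of peptone, D-glucose and agar at pH 5.7, lawned with saline spore suspension and dried 1 h at 37 °C. Compounds in DMSO added to punched wells, DMSO solvent control. Triplicate plates held at 37 °C for 3–4 days. […] Ciclopiroxolamine standard.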

Escherichia coli = assay: Antibacterial activity against Escherichia coli ATCC 25922 assessed as growth inhibition after 3 to 4 days by serial plate dilution method
How it was run: (§3)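 Serial dilution in Mueller-Hinton broth adjusted to pH 5.0 with phosphate buffer. Standardized bacterial suspension inoculated, 16-18 h at 37 °C. Agar-well plates also used: compounds in DMSO added to punched wells, DMSO solvent control, triplicate plates held at 37 °C for 3–4 days. MIC taken as lowest concentration with no visible growth. Range tested 1.56–25 µg/mL. Ciprofloxacin standard.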

[3] = tested on: Radical scavenging activity; assay: Antioxidant activity of the compound assessed as DPPH free radical scavenging activity at 250 uM after 60 mins by spectrophotometric analysis relative to control; how it was run: as §1
Talaromyces marneffei = assay: Antifungal activity against Penicillium marneffei assessed as growth inhibition after 3 to 4 days by serial plate dilution method; how it was run: as §2
Aspergillus flavus = assay: Antifungal activity against Aspergillus flavus NCIM 524 assessed as growth inhibition after 3 to 4 days by serial plate dilution method; how it was run: as §2
[4] = tested on: Radical scavenging activity; assay: Antioxidant activity of the compound assessed as DPPH free radical scavenging activity at 125 uM after 60 mins by spectrophotometric analysis relative to control; how it was run: as §1
Klebsiella pneumoniae = assay: Antibacterial activity against Klebsiella pneumoniae assessed as growth inhibition after 3 to 4 days by serial plate dilution method; how it was run: as §3
[5] = tested on: Radical scavenging activity; assay: Antioxidant activity of the compound assessed as DPPH free radical scavenging activity at 187.5 uM after 60 mins by spectrophotometric analysis relative to control; how it was run: as §1
Staphylococcus aureus = assay: Antibacterial activity against Staphylococcus aureus ATCC 25923 assessed as growth inhibition after 3 to 4 days by serial plate dilution method; how it was run: as §3
[6] = tested on: Radical scavenging activity; assay: Antioxidant activity of the compound assessed as DPPH free radical scavenging activity at 62.5 uM after 60 mins by spectrophotometric analysis relative to control; how it was run: as §1
Aspergillus fumigatus = assay: Antifungal activity against Aspergillus fumigatus NCIM 902 assessed as growth inhibition after 3 to 4 days by serial plate dilution method; how it was run: as §2
Pseudomonas aeruginosa = assay: Antibacterial activity against Pseudomonas aeruginosa ATCC 27853 assessed as growth inhibition after 3 to 4 days by serial plate dilution method; how it was run: as §3

| MIC [2] | MIC (Escherichia coli) | MIC (Talaromyces marneffei) | MIC (Aspergillus flavus) | MIC (Klebsiella pneumoniae) | MIC (Staphylococcus aureus) | MIC (Aspergillus fumigatus) | MIC (Pseudomonas aeruginosa) | SMILES | inhibition [1] | inhibition [3] | inhibition [4] | inhibition [5] | inhibition [6] |
| --- | --- | --- | --- | --- | --- | --- | --- | --- | --- | --- | --- | --- | --- |
| 1.56 µg/mL (≈ 4.84 µM) | 6.25 µg/mL (≈ 19.4 µM) | 3.12 µg/mL (≈ 9.68 µM) | 1.56 µg/mL (≈ 4.84 µM) | 6.25 µg/mL (≈ 19.4 µM) | 3.12 µg/mL (≈ 9.68 µM) | 3.12 µg/mL (≈ 9.68 µM) | 6.25 µg/mL (≈ 19.4 µM) | C=CCn1c(-c2cccs2)nn(CN2CCOCC2)c1=S | 95% | 89.9% | 71.2% | 83.1% | 62.3% |
| 6.25 µg/mL (≈ 16.8 µM) | 12 µg/mL (≈ 32.2 µM) | 12 µg/mL (≈ 32.2 µM) | 6.25 µg/mL (≈ 16.8 µM) | 6.25 µg/mL (≈ 16.8 µM) | 6.25 µg/mL (≈ 16.8 µM) | 12 µg/mL (≈ 32.2 µM) | 12 µg/mL (≈ 32.2 µM) | CCCN(CCC)Cn1nc(-c2cccs2)n(-c2ccccc2)c1=S | – | 81.4% | 62.6% | 72.1% | 52.1% |
| 12 µg/mL (≈ 56.8 µM) | 12 µg/mL (≈ 56.8 µM) | 25 µg/mL (≈ 118 µM) | 12 µg/mL (≈ 56.8 µM) | 12 µg/mL (≈ 56.8 µM) | 12 µg/mL (≈ 56.8 µM) | 25 µg/mL (≈ 118 µM) | 12 µg/mL (≈ 56.8 µM) | CCn1c(-c2cccs2)n[nH]c1=S | 62.1% | 53.3% | 47.1% | 49.6% | 36.4% |
| 3.12 µg/mL (≈ 8.09 µM) | 12 µg/mL (≈ 31.1 µM) | 6.25 µg/mL (≈ 16.2 µM) | 3.12 µg/mL (≈ 8.09 µM) | 6.25 µg/mL (≈ 16.2 µM) | 6.25 µg/mL (≈ 16.2 µM) | 6.25 µg/mL (≈ 16.2 µM) | 12 µg/mL (≈ 31.1 µM) | CCn1c(-c2cccs2)nn(CN2CCN(c3ccccc3)CC2)c1=S | 90.2% | 82.5% | 63.1% | 72.7% | 52.2% |
| 3.12 µg/mL (≈ 7.81 µM) | 12 µg/mL (≈ 30 µM) | 6.25 µg/mL (≈ 15.6 µM) | 3.12 µg/mL (≈ 7.81 µM) | 6.25 µg/mL (≈ 15.6 µM) | 6.25 µg/mL (≈ 15.6 µM) | 6.25 µg/mL (≈ 15.6 µM) | 12 µg/mL (≈ 30 µM) | CCn1c(-c2cccs2)nn(CN2CCN(Cc3ccccc3)CC2)c1=S | 90.9% | 83.1% | 63.2% | 74.5% | 53.5% |
| 1.56 µg/mL (≈ 5.02 µM) | 6.25 µg/mL (≈ 20.1 µM) | 3.12 µg/mL (≈ 10 µM) | 1.56 µg/mL (≈ 5.02 µM) | 6.25 µg/mL (≈ 20.1 µM) | 3.12 µg/mL (≈ 10 µM) | 3.12 µg/mL (≈ 10 µM) | 6.25 µg/mL (≈ 20.1 µM) | CCn1c(-c2cccs2)nn(CN2CCOCC2)c1=S | 93.6% | 88.6% | 69.8% | 82.8% | 60.4% |
| 3.12 µg/mL | – | 6.25 µg/mL | 3.12 µg/mL | – | – | 6.25 µg/mL | – | Cc1cc(C2CCCCC2)n(O)c(=O)c1.NCCO [CICLOPIROX OLAMINE] | – | – | – | – | – |
| 12 µg/mL (≈ 46.3 µM) | 12 µg/mL (≈ 46.3 µM) | 25 µg/mL (≈ 96.4 µM) | 12 µg/mL (≈ 46.3 µM) | 12 µg/mL (≈ 46.3 µM) | 12 µg/mL (≈ 46.3 µM) | 25 µg/mL (≈ 96.4 µM) | 12 µg/mL (≈ 46.3 µM) | S=c1[nH]nc(-c2cccs2)n1-c1ccccc1 | 65.1% | 51.2% | 45.7% | 47.9% | 36.1% |
| 12 µg/mL (≈ 53.7 µM) | 12 µg/mL (≈ 53.7 µM) | 25 µg/mL (≈ 112 µM) | 12 µg/mL (≈ 53.7 µM) | 25 µg/mL (≈ 112 µM) | 25 µg/mL (≈ 112 µM) | 25 µg/mL (≈ 112 µM) | 12 µg/mL (≈ 53.7 µM) | C=CCn1c(-c2cccs2)n[nH]c1=S | 68.8% | 55.5% | 45.2% | 47.4% | 40.7% |
| 6.25 µg/mL (≈ 19.4 µM) | 3.12 µg/mL (≈ 9.67 µM) | 12 µg/mL (≈ 37.2 µM) | 6.25 µg/mL (≈ 19.4 µM) | 3.12 µg/mL (≈ 9.67 µM) | 1.56 µg/mL (≈ 4.84 µM) | 12 µg/mL (≈ 37.2 µM) | 3.12 µg/mL (≈ 9.67 µM) | CCn1c(-c2cccs2)nn(CN2CCC(C)CC2)c1=S | 71.3% | 67.6% | 52.5% | 65.2% | 49.2% |
| 1.56 µg/mL (≈ 4.35 µM) | 6.25 µg/mL (≈ 17.4 µM) | 3.12 µg/mL (≈ 8.7 µM) | 1.56 µg/mL (≈ 4.35 µM) | 6.25 µg/mL (≈ 17.4 µM) | 12 µg/mL (≈ 33.5 µM) | 3.12 µg/mL (≈ 8.7 µM) | 6.25 µg/mL (≈ 17.4 µM) | S=c1n(CN2CCOCC2)nc(-c2cccs2)n1-c1ccccc1 | – | 87.2% | 68.4% | 79.2% | 59.1% |
| 3.12 µg/mL (≈ 7.85 µM) | 12 µg/mL (≈ 30.2 µM) | 6.25 µg/mL (≈ 15.7 µM) | 3.12 µg/mL (≈ 7.85 µM) | 6.25 µg/mL (≈ 15.7 µM) | 6.25 µg/mL (≈ 15.7 µM) | 6.25 µg/mL (≈ 15.7 µM) | 12 µg/mL (≈ 30.2 µM) | C=CCn1c(-c2cccs2)nn(CN2CCN(c3ccccc3)CC2)c1=S | 91.6% | 84.1% | 64.4% | 75% | 54% |
| 3.12 µg/mL (≈ 6.88 µM) | 3.12 µg/mL (≈ 6.88 µM) | 6.25 µg/mL (≈ 13.8 µM) | 3.12 µg/mL (≈ 6.88 µM) | 3.12 µg/mL (≈ 6.88 µM) | 1.56 µg/mL (≈ 3.44 µM) | 6.25 µg/mL (≈ 13.8 µM) | 3.12 µg/mL (≈ 6.88 µM) | CCn1c(-c2cccs2)nn(CN2CCN(c3cccc(C(F)(F)F)c3)CC2)c1=S | 81.6% | 80.2% | 61.1% | 71.3% | 52% |
| 6.25 µg/mL (≈ 18.7 µM) | 3.12 µg/mL (≈ 9.33 µM) | 12 µg/mL (≈ 35.9 µM) | 6.25 µg/mL (≈ 18.7 µM) | 3.12 µg/mL (≈ 9.33 µM) | 1.56 µg/mL (≈ 4.66 µM) | 12 µg/mL (≈ 35.9 µM) | 3.12 µg/mL (≈ 9.33 µM) | C=CCn1c(-c2cccs2)nn(CN2CCC(C)CC2)c1=S | 72.4% | 69.7% | 53.5% | 68.1% | 50.1% |
| – | – | – | – | – | – | – | – | O=C1O[C@H]([C@@H](O)CO)C(O)=C1O | 91.7% | 85.8% | 65% | 75.2% | 55.1% |
| 6.25 µg/mL (≈ 16.9 µM) | 3.12 µg/mL (≈ 8.42 µM) | 12 µg/mL (≈ 32.4 µM) | 6.25 µg/mL (≈ 16.9 µM) | 3.12 µg/mL (≈ 8.42 µM) | 1.56 µg/mL (≈ 4.21 µM) | 12 µg/mL (≈ 32.4 µM) | 3.12 µg/mL (≈ 8.42 µM) | CC1CCN(Cn2nc(-c3cccs3)n(-c3ccccc3)c2=S)CC1 | – | 66.9% | 51.1% | 61.1% | 44.7% |

| SMILES | MIC [2] | MIC (Escherichia coli) | MIC (Talaromyces marneffei) | MIC (Aspergillus flavus) | MIC (Klebsiella pneumoniae) | MIC (Staphylococcus aureus) | MIC (Aspergillus fumigatus) | MIC (Pseudomonas aeruginosa) | inhibition [1] | inhibition [3] | inhibition [4] | inhibition [5] | inhibition [6] |
| --- | --- | --- | --- | --- | --- | --- | --- | --- | --- | --- | --- | --- | --- |
| O=C(O)c1cn(C2CC2)c2cc(N3CCNCC3)c(F)cc2c1=O [CIPROFLOXACIN] | – | – | – | – | 6.25 µg/mL (≈ 18.9 µM) | 3.12 µg/mL (≈ 9.42 µM) | – | – | – | – | – | – | – |
